Measured values taken from ChEMBL document CHEMBL3044924, “Design, synthesis, and insecticidal activities of phthalamides containing a hydrazone substructure” (2010).
Converted amounts (≈) assume the structure as drawn. The source made the active and inactive calls. No cut-off for these calls is given here.

Tests used:
Myzus persicae [1] = test: Stomach toxicity in adult Myzus persicae (green peach aphid) in compound treated cabbage leaves assessed as mortality at 600 mg/L at 25 degC and 85% RH for 24 hr; type: functional, organism-based
Plutella xylostella = test: Larvicidal activity against second instar Plutella xylostella (diamondback moth) in compound treated cabbage leaves assessed as mortality at 600 mg/L measured after 3 days; type: functional; conditions: 72 h
Outline: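 Lab-reared field-collected stock (Haidian, Beijing), second-instar larvae. Leaf-dip assay: 2.0 cm cabbage leaf disks dipped 5 s in test solution, air-dried, then placed in a 6.0 cm tube lined with filter paper. Larvae added within 10 s. Mortality (%) scored 3 days after treatment, two replicates.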

Myzus persicae [2] = test: Insecticidal activity against adult Myzus persicae (green peach aphid) in compound treated cabbage leaves assessed as mortality at 25 degC and 85% RH for 24 hr; type: functional
Myzus persicae [3] = test: Insecticidal activity against adult Myzus persicae (green peach aphid) in compound treated cabbage leaves assessed as mortality at 12.5 mg/L at 25 degC and 85% RH for 24 hr; type: functional
Outline: (§1)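 Aphids exposed to treated leaf at 200, 50 and 12.5 mg/L. Mortality corrected for untreated controls with Abbott's formula.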

Myzus persicae [4] = test: Insecticidal activity against adult Myzus persicae (green peach aphid) in compound treated cabbage leaves assessed as mortality at 200 mg/L at 25 degC and 85% RH for 24 hr; type: functional; outline: as §1
Myzus persicae [5] = test: Insecticidal activity against adult Myzus persicae (green peach aphid) in compound treated cabbage leaves assessed as mortality at 50 mg/L at 25 degC and 85% RH for 24 hr; type: functional; outline: as §1
Myzus persicae [6] = test: Insecticidal activity against adult Myzus persicae (green peach aphid) in compound treated cabbage leaves assessed as mortality at 600 mg/L at 25 degC and 85% RH for 24 hr; type: functional

SMILES	Activity (Myzus persicae [1])	mortality at 600 µg/mL (Plutella xylostella)	LC50 (Myzus persicae [2])	mortality at 12.5 µg/mL (Myzus persicae [3])	mortality at 200 µg/mL (Myzus persicae [4])	mortality at 50 µg/mL (Myzus persicae [5])	mortality at 600 µg/mL (Myzus persicae [6])
O=C(NN=Cc1ccc(O)cc1)c1cc(Cl)ccc1C(=O)NC1CCCCC1	Active	55.6%	244 µg/mL (≈ 611 µM)	25.7%	24.6%	19.4%	92.6%
CCCCNC(=O)c1ccc(Cl)cc1C(=O)NN=Cc1ccc(C(F)(F)F)cc1	Active	33.3%	130 µg/mL (≈ 305 µM)	12.5%	49.3%	22.9%	96.6%
CCCCNC(=O)c1ccc(Cl)cc1C(=O)NN=Cc1cccs1	Active	44.4%	124 µg/mL (≈ 341 µM)	9.4%	35.7%	23.3%	98.6%
CCCCNC(=O)c1ccc(Cl)cc1C(=O)NN=Cc1ccc(F)cc1	Active	33.3%	310 µg/mL (≈ 825 µM)	19%	20%	18.6%	97.7%
O=C(NN=Cc1ccccc1Cl)c1cc(Cl)ccc1C(=O)NC1CCCCC1	Active	66.7%	148 µg/mL (≈ 355 µM)	26.2%	41.3%	28%	100%
O=C(NN=Cc1ccco1)c1cc(Cl)ccc1C(=O)NC1CCCCC1	Active	33.3%	221 µg/mL (≈ 592 µM)	8.2%	15.7%	20%	100%
CC(C)NC(=O)c1ccc(Cl)cc1C(=O)NN=Cc1ccccc1Cl	Active	33.3%	171 µg/mL (≈ 451 µM)	16.3%	28.2%	12.5%	92.9%
O=C(NN=Cc1cccs1)c1cc(Cl)ccc1C(=O)NC1CCCCC1	Active	33.3%	113 µg/mL (≈ 290 µM)	19.6%	37.8%	13.5%	98.8%
CC(C)NC(=O)c1ccc(Cl)cc1C(=O)NN=Cc1ccco1	Active	44.4%	161 µg/mL (≈ 484 µM)	18.6%	29.3%	25.4%	100%
CC(C)NC(=O)c1ccc(Cl)cc1C(=O)NN=Cc1ccc(O)cc1	Active	55.6%	129 µg/mL (≈ 357 µM)	5.4%	55.6%	16.9%	100%
Cc1ccc(C=NNC(=O)c2cc(Cl)ccc2C(=O)NC(C)C)o1	Active	44.4%	122 µg/mL (≈ 350 µM)	13.8%	50%	16.9%	96.4%
Cc1ccsc1C=NNC(=O)c1cc(Cl)ccc1C(=O)NC(C)C	Active	44.4%	124 µg/mL (≈ 342 µM)	16.3%	56.1%	25.5%	90.6%
Cc1cc(C(F)(C(F)(F)F)C(F)(F)F)ccc1NC(=O)c1cccc(I)c1C(=O)NC(C)(C)CS(C)(=O)=O [FLUBENDIAMIDE]			184 µg/mL (≈ 270 µM)				
CC(C)NC(=O)c1ccc(Cl)cc1C(=O)NN=Cc1cccs1	Active	0%	70.5 µg/mL (≈ 202 µM)	24%	45.5%	30.3%	98.7%
O=C(NN=Cc1ccccc1F)c1cc(Cl)ccc1C(=O)NC1CCCCC1	Active	33.3%	276 µg/mL (≈ 687 µM)	5.9%	23.8%	8.3%	90.2%
Cc1ccc(C=NNC(=O)c2cc(Cl)ccc2C(=O)NC(C)C)s1	Active	55.6%	76.2 µg/mL (≈ 209 µM)	29.3%	52.3%	32.7%	100%
CCCCNC(=O)c1ccc(Cl)cc1C(=O)NN=Cc1ccco1	Active	44.4%	234 µg/mL (≈ 673 µM)	0%	20%	11.7%	100%
Cc1ccc(C=NNC(=O)c2cc(Cl)ccc2C(=O)NC2CCCCC2)o1	Active	33.3%	271 µg/mL (≈ 700 µM)	0%	16%	7.3%	93%
CC(C)NC(=O)c1ccc(Cl)cc1C(=O)NN=Cc1ccc(F)cc1	Active	100%	68.1 µg/mL (≈ 188 µM)	21.9%	57.8%	52.8%	91.3%
Cc1nn(-c2ccccc2)c(Cl)c1C=NNC(=O)c1cc(Cl)ccc1C(=O)NC1CCCCC1	Active	66.7%	266 µg/mL (≈ 534 µM)	16.7%	9.5%	9.1%	91.9%
Cc1ccsc1C=NNC(=O)c1cc(Cl)ccc1C(=O)NC1CCCCC1	Active	11.1%	58.9 µg/mL (≈ 146 µM)	22.4%	45.2%	41.7%	90.6%
CCCCNC(=O)c1ccc(Cl)cc1C(=O)NN=Cc1ccccc1F	Active	22.2%	122 µg/mL (≈ 324 µM)	9.7%	39.6%	34%	94.6%
